From ChEMBL document CHEMBL5108089, “Structure-based discovery of potent inhibitors of Axl: design, synthesis, and biological evaluation” (RSC Med Chem, 2022)
Calls of active or inactive are those of the source. No cut-off for these calls is given here.

Columns and labels:
[1] = Intrinsic clearance in human; type: ADME
[2] = AUC (0 to last) in Sprague-Dawley rat at 5 mg/kg, po measured upto 24 hrs by LC-MS/MS analysis; type: ADME, organism-based; set-up: dose 5 mg/kg, time < 24 hrs, route po; conditions: in vivo
[3] = Half-life in Sprague-Dawley rat at 5 mg/kg, po measured upto 24 hrs by LC-MS/MS analysis; type: ADME, organism-based; conditions: in vivo
[4] = AUC (0 to last) in Sprague-Dawley rat at 1 mg/kg, iv measured upto 24 hrs by LC-MS/MS analysis; type: ADME, organism-based; set-up: dose 1 mg/kg, time < 24 hrs, route iv; conditions: in vivo
[5] = Cmax in Sprague-Dawley rat at 1 mg/kg, iv measured upto 24 hrs by LC-MS/MS analysis; type: ADME, organism-based; set-up: time < 24 hrs, dose 1 mg/kg, route iv; conditions: in vivo
[6] = Half-life in Sprague-Dawley rat at 1 mg/kg, iv measured upto 24 hrs by LC-MS/MS analysis; type: ADME, organism-based; conditions: in vivo
NCI-H226 = test: Antiproliferative activity against human NCI-H226 cells assessed as inhibition of cell growth incubated for 72 hrs by CCK-8 assay; type: functional
[7] = Antiproliferative activity against human NCI-H1954 cells assessed as inhibition of cell growth incubated for 72 hrs by CCK-8 assay; type: functional
MSTO-211H = test: Antiproliferative activity against human MSTO-211H cells assessed as inhibition of cell growth incubated for 72 hrs by CCK-8 assay; type: functional
A549 = test: Antiproliferative activity against human A549 cells assessed as inhibition of cell growth incubated for 72 hrs by CCK-8 assay; type: functional
Hep 3B2 = test: Antiproliferative activity against human Hep 3B2.1-7 cells assessed as inhibition of cell growth incubated for 72 hrs by CCK-8 assay; type: functional; conditions: Hep3B
MCF7 = test: Antiproliferative activity against human MCF7 cells assessed as inhibition of cell growth incubated for 72 hrs by CCK-8 assay; type: functional
EVSA-T = test: Antiproliferative activity against human EVSA-T cells assessed as inhibition of cell growth incubated for 72 hrs by CCK-8 assay; type: functional
HT-29 = test: Antiproliferative activity against human HT-29 cells assessed as inhibition of cell growth incubated for 72 hrs by CCK-8 assay; type: functional
KYSE-510 = test: Antiproliferative activity against human KYSE-510 cells assessed as inhibition of cell growth incubated for 72 hrs by CCK-8 assay; type: functional
[8] = Antiproliferative activity against human T.Tn cells assessed as inhibition of cell growth incubated for 72 hrs by CCK-8 assay; type: functional
MGC-803 = test: Antiproliferative activity against human MGC-803 cells assessed as inhibition of cell growth incubated for 72 hrs by CCK-8 assay; type: functional
SNU-16 = test: Antiproliferative activity against human SNU-16 cells assessed as inhibition of cell growth incubated for 72 hrs by CCK-8 assay; type: functional
Method in brief: (§1)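 8000 cells/well. Test compound was serially diluted from a 10 uM top concentration and staurosporine from 1 uM. CC50 and maximum % inhibition are reported.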

FaDu = test: Antiproliferative activity against human FaDu cells assessed as inhibition of cell growth incubated for 72 hrs by CCK-8 assay; type: functional
CAL-27 = test: Antiproliferative activity against human CAL-27 cells assessed as inhibition of cell growth incubated for 72 hrs by CCK-8 assay; type: functional
HeLa = test: Antiproliferative activity against human HeLa cells assessed as inhibition of cell growth incubated for 72 hrs by CCK-8 assay; type: functional
CAKI-1 = test: Antiproliferative activity against human CAKI-1 cells assessed as inhibition of cell growth incubated for 72 hrs by CCK-8 assay; type: functional
NAMALVA = test: Antiproliferative activity against human NAMALVA cells assessed as inhibition of cell growth incubated for 72 hrs by CCK-8 assay; type: functional
Method in brief: (§2)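 Plated at 10000 cells/well. Dose series topped at 10 uM for test compound and at 1 uM for the staurosporine reference. Read-outs were CC50 and maximum % inhibition.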

OVCAR-3 = test: Antiproliferative activity against human OVCAR-3 cells assessed as inhibition of cell growth incubated for 72 hrs by CCK-8 assay; type: functional
T-24 = test: Antiproliferative activity against human T24 cells assessed as inhibition of cell growth incubated for 72 hrs by CCK-8 assay; type: functional
MV4-11 = test: Antiproliferative activity against human MV4-11 cells assessed as inhibition of cell growth incubated for 72 hrs by CCK-8 assay; type: functional; method in brief: as §1
KU812 cell line = test: Antiproliferative activity against human KU812 cells assessed as inhibition of cell growth incubated for 72 hrs by CCK-8 assay; type: functional; method in brief: as §2
[9] = molecular target: Tyrosine-protein kinase receptor UFO (Homo sapiens) (UniProt P30530); test: Inhibition of Axl (unknown origin) a 1 uM relative to control
Method in brief: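 Ran 40 min at room temperature, stopped with 0.5% phosphoric acid, then filter-bound, washed and scintillation-counted. Inhibition was calculated as 100 − activity (%), given as mean ±SD.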

[10] = molecular target: Tyrosine-protein kinase Mer (Homo sapiens) (UniProt Q12866); test: Inhibition of Mer (unknown origin) at 1 uM
[11] = molecular target: Receptor-type tyrosine-protein kinase FLT3 (Homo sapiens) (UniProt P36888); test: Inhibition of Flt3 (unknown origin) at 1 uM
[12] = molecular target: Vascular endothelial growth factor receptor 2 (Homo sapiens) (UniProt P35968); test: Inhibition of KDR (unknown origin) at 1 uM relative to control
[13] = molecular target: Hepatocyte growth factor receptor (Homo sapiens) (UniProt P08581); test: Inhibition of Met (unknown origin) at 1 uM relative to control
Chain of Hepatocyte growth factor receptor (Homo sapiens) (P08581 whole entry): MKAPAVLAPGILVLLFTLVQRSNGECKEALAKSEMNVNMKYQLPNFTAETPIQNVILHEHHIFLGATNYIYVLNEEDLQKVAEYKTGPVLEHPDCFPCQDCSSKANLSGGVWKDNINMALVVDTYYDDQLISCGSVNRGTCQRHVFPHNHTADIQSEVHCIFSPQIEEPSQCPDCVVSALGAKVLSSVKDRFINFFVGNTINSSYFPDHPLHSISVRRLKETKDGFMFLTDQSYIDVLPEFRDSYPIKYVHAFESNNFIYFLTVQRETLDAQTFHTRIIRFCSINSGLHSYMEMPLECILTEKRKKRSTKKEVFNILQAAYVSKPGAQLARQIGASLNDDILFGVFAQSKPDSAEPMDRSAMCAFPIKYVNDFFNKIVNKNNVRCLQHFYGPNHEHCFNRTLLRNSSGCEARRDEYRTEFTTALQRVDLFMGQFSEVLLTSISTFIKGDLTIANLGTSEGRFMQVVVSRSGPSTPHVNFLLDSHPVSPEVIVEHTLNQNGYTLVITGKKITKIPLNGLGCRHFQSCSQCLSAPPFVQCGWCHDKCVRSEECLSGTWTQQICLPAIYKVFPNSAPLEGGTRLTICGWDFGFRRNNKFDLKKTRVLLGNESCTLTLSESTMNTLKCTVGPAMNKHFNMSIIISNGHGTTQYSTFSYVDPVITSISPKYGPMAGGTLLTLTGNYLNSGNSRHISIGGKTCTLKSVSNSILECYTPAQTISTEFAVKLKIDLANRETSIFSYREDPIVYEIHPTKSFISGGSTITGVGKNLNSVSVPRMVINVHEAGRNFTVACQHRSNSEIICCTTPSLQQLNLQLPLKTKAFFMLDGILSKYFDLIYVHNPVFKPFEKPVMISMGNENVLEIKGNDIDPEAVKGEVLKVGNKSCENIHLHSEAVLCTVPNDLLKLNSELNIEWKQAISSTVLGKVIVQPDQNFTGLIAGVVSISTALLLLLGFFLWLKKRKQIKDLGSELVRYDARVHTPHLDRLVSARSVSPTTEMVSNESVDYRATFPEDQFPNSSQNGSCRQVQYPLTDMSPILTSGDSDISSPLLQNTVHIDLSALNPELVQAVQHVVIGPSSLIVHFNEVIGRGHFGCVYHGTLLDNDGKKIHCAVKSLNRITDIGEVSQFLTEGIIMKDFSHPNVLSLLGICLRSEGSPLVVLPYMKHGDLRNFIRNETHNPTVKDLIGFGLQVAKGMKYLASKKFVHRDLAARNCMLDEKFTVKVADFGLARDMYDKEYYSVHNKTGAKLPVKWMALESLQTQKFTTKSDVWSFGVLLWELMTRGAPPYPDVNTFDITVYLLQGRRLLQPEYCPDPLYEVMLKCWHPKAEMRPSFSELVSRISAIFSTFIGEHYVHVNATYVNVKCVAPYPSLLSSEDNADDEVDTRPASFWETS

Chain of Receptor-type tyrosine-protein kinase FLT3 (Homo sapiens) (P36888 whole entry): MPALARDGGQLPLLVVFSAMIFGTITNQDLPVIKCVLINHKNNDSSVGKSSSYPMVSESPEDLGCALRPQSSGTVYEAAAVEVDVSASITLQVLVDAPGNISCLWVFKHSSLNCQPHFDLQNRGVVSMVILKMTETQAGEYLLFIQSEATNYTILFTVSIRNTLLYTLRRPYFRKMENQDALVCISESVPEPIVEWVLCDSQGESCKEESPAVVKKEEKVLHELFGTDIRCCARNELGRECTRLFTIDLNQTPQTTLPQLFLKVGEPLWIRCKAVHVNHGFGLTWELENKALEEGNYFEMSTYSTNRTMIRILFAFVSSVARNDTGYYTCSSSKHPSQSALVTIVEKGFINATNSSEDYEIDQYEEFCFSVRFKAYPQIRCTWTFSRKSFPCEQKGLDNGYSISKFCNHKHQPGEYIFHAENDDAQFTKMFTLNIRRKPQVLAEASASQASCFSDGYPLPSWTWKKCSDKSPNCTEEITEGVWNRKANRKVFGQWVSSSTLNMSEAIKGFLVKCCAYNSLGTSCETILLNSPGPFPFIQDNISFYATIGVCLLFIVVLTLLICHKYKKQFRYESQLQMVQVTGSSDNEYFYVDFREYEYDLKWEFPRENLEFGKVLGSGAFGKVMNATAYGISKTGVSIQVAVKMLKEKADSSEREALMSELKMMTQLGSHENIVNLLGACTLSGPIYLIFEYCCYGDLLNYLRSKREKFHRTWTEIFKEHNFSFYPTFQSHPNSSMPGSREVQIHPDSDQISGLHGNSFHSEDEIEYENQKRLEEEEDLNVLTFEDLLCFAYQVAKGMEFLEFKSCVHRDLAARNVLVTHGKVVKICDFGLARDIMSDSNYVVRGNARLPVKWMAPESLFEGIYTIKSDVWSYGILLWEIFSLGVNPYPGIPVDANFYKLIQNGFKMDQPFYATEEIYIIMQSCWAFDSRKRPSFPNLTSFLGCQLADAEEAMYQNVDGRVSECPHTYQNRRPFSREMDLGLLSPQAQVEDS
Chain of Tyrosine-protein kinase Mer (Homo sapiens) (Q12866 whole entry): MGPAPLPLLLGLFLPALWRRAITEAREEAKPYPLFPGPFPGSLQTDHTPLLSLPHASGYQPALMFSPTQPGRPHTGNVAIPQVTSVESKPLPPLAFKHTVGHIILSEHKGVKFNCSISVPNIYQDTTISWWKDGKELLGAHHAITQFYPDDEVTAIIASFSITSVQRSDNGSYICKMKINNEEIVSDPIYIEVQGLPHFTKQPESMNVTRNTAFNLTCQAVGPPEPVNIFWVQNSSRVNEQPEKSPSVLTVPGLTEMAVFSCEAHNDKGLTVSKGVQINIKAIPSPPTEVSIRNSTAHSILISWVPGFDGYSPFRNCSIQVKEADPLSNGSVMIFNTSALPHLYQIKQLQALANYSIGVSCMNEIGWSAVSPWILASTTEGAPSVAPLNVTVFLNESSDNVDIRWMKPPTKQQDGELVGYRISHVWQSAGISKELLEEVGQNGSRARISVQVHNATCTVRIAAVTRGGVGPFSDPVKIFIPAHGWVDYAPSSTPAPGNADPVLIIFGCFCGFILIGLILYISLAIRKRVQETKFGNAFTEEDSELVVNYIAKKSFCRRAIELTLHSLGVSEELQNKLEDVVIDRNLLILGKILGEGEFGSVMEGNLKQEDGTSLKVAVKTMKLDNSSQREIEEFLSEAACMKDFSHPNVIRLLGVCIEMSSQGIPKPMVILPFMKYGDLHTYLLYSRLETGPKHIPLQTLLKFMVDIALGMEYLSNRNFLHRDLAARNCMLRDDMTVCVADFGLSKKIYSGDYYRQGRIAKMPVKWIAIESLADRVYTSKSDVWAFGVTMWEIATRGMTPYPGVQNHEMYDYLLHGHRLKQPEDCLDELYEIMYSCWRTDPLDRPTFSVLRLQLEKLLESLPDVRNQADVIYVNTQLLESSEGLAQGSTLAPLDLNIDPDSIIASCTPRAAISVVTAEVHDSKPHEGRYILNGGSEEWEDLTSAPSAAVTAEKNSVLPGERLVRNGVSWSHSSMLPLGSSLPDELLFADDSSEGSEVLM
Chain of Tyrosine-protein kinase receptor UFO (Homo sapiens) (P30530 whole entry): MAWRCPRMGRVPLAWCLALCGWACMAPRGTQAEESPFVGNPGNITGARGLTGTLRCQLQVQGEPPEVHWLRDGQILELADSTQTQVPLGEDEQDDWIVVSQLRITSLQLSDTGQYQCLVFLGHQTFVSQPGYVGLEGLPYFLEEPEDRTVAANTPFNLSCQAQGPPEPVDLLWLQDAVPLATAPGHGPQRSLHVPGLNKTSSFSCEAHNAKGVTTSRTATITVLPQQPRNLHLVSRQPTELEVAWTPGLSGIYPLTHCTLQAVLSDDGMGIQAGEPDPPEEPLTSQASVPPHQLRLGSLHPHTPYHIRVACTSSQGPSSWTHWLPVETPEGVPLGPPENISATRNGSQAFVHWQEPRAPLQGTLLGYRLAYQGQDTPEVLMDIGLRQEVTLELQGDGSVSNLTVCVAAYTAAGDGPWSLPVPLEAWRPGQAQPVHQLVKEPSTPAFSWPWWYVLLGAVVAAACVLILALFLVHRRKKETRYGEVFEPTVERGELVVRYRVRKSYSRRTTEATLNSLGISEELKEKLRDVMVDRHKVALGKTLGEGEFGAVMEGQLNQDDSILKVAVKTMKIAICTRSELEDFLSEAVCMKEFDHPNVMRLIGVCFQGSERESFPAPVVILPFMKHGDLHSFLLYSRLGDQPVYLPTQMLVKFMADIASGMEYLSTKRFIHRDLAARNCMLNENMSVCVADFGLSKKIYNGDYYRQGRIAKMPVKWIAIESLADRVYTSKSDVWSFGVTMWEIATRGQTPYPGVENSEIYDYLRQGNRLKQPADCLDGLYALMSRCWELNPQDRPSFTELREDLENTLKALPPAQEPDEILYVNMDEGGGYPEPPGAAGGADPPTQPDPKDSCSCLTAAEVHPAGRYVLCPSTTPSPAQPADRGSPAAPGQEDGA

Which results are given for `CC(C)n1cnc(-c2ccccc2Nc2nc(Nc3ccc(N(C)C4CCN(C)CC4)cc3)ncc2Cl)n1`?
CLint scaled [1]: 12 mL/min/kg; AUClast [2]: 1180 ng·h/mL; half-life [3]: 6.45 h; AUClast [4]: 422 ng·h/mL; Cmax [5]: 56.3 ng/mL; half-life [6]: 6.6 h; CC50 (NCI-H226): 1240 nM; CC50 [7]: 1210 nM; CC50 (MSTO-211H): 451 nM; CC50 (A549): 293 nM; CC50 (Hep 3B2): 81.2 nM; CC50 (MCF7): 5190 nM; CC50 (EVSA-T): 1150 nM; CC50 (HT-29): 504 nM; CC50 (KYSE-510): 117 nM; CC50 [8]: 119 nM; CC50 (MGC-803): 103 nM; CC50 (SNU-16): 149 nM; CC50 (FaDu): 79.8 nM; CC50 (CAL-27): 107 nM; CC50 (HeLa): 199 nM; CC50 (CAKI-1): 493 nM; CC50 (NAMALVA): 494 nM; CC50 (OVCAR-3): 224 nM; CC50 (T-24): 933 nM; CC50 (MV4-11): 66 nM; CC50 (KU812 cell line): 233 nM; inhibition [9]: 90%; inhibition [10]: Active; inhibition [11]: Active; inhibition [12]: 70%; inhibition [13]: 70%
